Measurements pooled from the literature.
Compare with care: the assays were run in different laboratories.
Target: Serine/threonine-protein kinase 17A (STK17A, Homo sapiens, UniProt Q9UEE5)
Residues used in one study (Q9UEE5 1-414): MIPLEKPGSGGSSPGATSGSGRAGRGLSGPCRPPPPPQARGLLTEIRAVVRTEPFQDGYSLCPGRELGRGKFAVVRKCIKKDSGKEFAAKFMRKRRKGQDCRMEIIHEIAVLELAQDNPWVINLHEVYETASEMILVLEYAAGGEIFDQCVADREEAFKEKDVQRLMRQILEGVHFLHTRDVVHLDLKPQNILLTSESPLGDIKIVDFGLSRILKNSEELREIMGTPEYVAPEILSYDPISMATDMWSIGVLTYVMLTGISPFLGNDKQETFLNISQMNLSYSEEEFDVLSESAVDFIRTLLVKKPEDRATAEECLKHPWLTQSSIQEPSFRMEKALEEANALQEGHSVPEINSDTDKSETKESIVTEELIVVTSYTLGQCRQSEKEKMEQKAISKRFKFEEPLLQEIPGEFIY

COc1ccc2[nH]c3c4[nH]c5ccc(OC)cc5c4c4c(c3c2c1)C(=O)NC4=O
remaining binding (binding; 1 µM): 0.4%

C=CC(=O)N1CCC[C@@H](n2nc(-c3ccc(Oc4ccccc4)cc3)c3c(N)ncnc32)C1
inhibition (enzyme activity, inhibitor; 1 µM): 8%

Cc1ccc(NC(=O)c2ccnc(C(F)(F)F)c2)cc1-c1cc(OCCO)nc(N2CCOCC2)c1
remaining binding (binding; 1 µM): 91%

CCCCC(=O)Nc1ccc(-c2ccc3ncn(CCC)c(=O)c3c2)cn1
remaining binding (binding, competition with immobilised ligand; 0.5 µM): 100%

CC(C)S(=O)(=O)c1ccc2nccc(Nc3ccc4sc(C5CCCC5)nc4c3)c2c1
activity vs control (enzyme activity, inhibitor; 1 µM): 108%

COc1ccc2oc(-c3ccc4nc(N)oc4c3)c/c(=N\c3ccccc3NC(=O)CCN)c2c1
remaining binding (binding; 1 µM): 89%

CC#CC(=O)N1CCC[C@H]1c1nc(-c2ccc(C(=O)Nc3ccccn3)cc2)c2c(N)nccn12
inhibition (enzyme activity, inhibitor; 1 µM): 0%

Cc1cc(O)c(-c2ccc([C@@H](C)CN(C)C)cc2)c2c1[nH]c(=O)c1sccc12
inhibition (cell-free assay, inhibitor; 0.1 µM): 3.3%
